Results taken from article PMC9260854 (Biochemistry, 2022).
Substitutions are numbered along the chain they refer to. Where two headings read alike, the source gives them in different places.

Legend:
[1] = target: T1, SULT2B1b S347D (Homo sapiens, UniProt O00204, S347D); experiment: Equilibrium binding via intrinsic fluorescence
T1 sequence (O00204 1-365 S347D): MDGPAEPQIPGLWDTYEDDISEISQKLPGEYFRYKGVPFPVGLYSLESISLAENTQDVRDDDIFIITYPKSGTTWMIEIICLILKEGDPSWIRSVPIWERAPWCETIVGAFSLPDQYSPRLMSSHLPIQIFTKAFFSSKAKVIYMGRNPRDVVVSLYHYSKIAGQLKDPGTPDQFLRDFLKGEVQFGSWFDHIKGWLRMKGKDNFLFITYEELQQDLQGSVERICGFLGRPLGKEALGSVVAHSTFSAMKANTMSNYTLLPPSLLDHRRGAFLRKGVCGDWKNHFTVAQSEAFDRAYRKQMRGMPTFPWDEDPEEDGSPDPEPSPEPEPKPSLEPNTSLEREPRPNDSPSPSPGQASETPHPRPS
In short: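 Intrinsic fluorescence titrations of purified His/GST/MBP-tag-cleaved enzyme, excitation 290 nm, in KPO4 (50 mM), pH 7.5, 25 ± 2 °C. […] Triplicate averaged data were fit to a single-site-per-monomer model.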

[2] = test system: Oc1ccc2ccc3cccc4ccc1c2c34; experiment: purified protein, by the assay type; conditions: saturating PAPS (300 μM), (−) quercetin, pH 7.5, 25.0 °C
[3] = target: T1, SULT2B1b S347D; experiment: Stopped-flow ligand-binding studies
[4] = target: T2, SULT2B1b, S347D, Y257A (Homo sapiens, UniProt O00204, S347D/Y257A); experiment: Initial-rate parameters, direct-contact mutant Y257A; conditions: read-out: Km PAPS; Y257A; saturating 1-HP (100 μM); (−) quercetin
T2 sequence (O00204 1-365 Y257A/S347D): T1 sequence (O00204 1-365 S347D) with Y257A

[5] = target: T3, SULT2B1b, S347D, W13A (Homo sapiens, UniProt O00204, S347D/W13A); experiment: Initial-rate parameters, direct-contact mutant W13A; conditions: read-out: Km PAPS; W13A; saturating 1-HP (100 μM); (−) quercetin
T3 sequence (O00204 1-365 W13A/S347D): T1 sequence (O00204 1-365 S347D) with W13A

[6] = target: T4, SULT2B1b, S347D, W98A (Homo sapiens, UniProt O00204, S347D/W98A); experiment: Initial-rate parameters, direct-contact mutant W98A; conditions: read-out: Km PAPS; W98A; saturating 1-HP (100 μM); (−) quercetin
T4 sequence (O00204 1-365 W98A/S347D): T1 sequence (O00204 1-365 S347D) with W98A

[7] = test system: Oc1ccc2ccc3cccc4ccc1c2c34; experiment: Initial-rate parameters, spin-labeled mutant 247; type: biochemical, human; conditions: other: spin label at 247; saturating PAPS (300 μM); 25.0 °C
[8] = target: T1, SULT2B1b S347D; experiment: Initial-rate 1-HP sulfonation; conditions: for Ki: read-out: Ki 7-DH
[9] = test system: SULT2B1b; conditions: cited from earlier work
[10] = test system: Oc1ccc2ccc3cccc4ccc1c2c34; experiment: Initial-rate parameters, non DTNB-reactive scaffold; type: biochemical, human; conditions: other: NR; saturating PAPS (300 μM); 25.0 °C
[11] = test system: Oc1ccc2ccc3cccc4ccc1c2c34; experiment: Initial-rate parameters, spin-labeled mutant 171; type: biochemical, human; conditions: other: spin label at 171; saturating PAPS (300 μM); 25.0 °C
[12] = test system: Oc1ccc2ccc3cccc4ccc1c2c34; experiment: Initial-rate parameters, spin-labeled mutant 21; type: biochemical, human; conditions: other: spin label at 21; saturating PAPS (300 μM); 25.0 °C

Nc1ncnc2c1ncn2[C@@H]1O[C@H](COP(=O)(O)O)[C@@H](OP(=O)(O)O)[C@H]1O [PAP, 3′-phosphoadenosine 5′-phosphate]
Kd [1]: 380 nM

SULT2B1b, S347D, Y257A (Homo sapiens; S347D/Y257A)
Km ([2]; other: Y257A): 4.0 (0.3) μM

Nc1ncnc2c1ncn2[C@@H]1O[C@H](COP(=O)(O)OS(=O)(=O)O)[C@@H](OP(=O)(O)O)[C@H]1O [PAPS, 3′-phosphoadenosine 5′-phosphosulfate]
koff ([3]; (−) Quc): 3.0 (0.2) s^−1
kon ([3]; (−) Quc): 8.0 (0.3)^1 μM^−1s^−1
rate constant for release of PAPS ([3]; absence of quercetin): 3.0 ± 0.2 s⁻¹
decrease of koff PAPS ([3]; at saturating quercetin): 14 fold
rate constant for PAPS release ([3]; at saturating quercetin): 0.22 ± 0.2 s⁻¹
Kd ([3]; read-out: Kd PAPS (koff/kon), (−) Quc): 380 nM
increase of PAPS affinity ([1]; at saturating quercetin): 12 fold
Km [4]: 0.37 µM
Km [5]: 0.36 µM
Km [6]: 0.31 µM

SULT2B1b S347D (Homo sapiens; S347D)
Km ([2]; other: WT): 3.8 (0.3) μM
kcat ([2]; other: WT): 3.4 s⁻¹

SULT2B1b S347D spin-labeled at residue 247 (Homo sapiens; C225S/C278S/C81S/S247C/S347D)
Km [7]: 3.6 (0.3) μM
kcat [7]: 3.5 s⁻¹

SULT2B1b, S347D, W13A (Homo sapiens; S347D/W13A)
Km ([2]; other: W13A): 4.2 (0.3) μM

SULT2B1b, S347D, W98A (Homo sapiens; S347D/W98A)
Km ([2]; other: W98A): 3.6 (0.2) μM

CC(C)=CCC[C@@H](C)[C@H]1CC[C@H]2[C@@H]3CC=C4C[C@@H](O)CC[C@]4(C)[C@H]3CC[C@]12C [24-DH, 24-dehydrocholesterol]
inhibition of SULT2B1b turnover ([8]; concentrations as high as 10 μM): does not inhibit
SULT2B1b substrate [9]: neither of which is a SULT2B1b substrate

SULT2B1b C81S, C225S, C278S, S347D (Homo sapiens; C225S/C278S/C81S/S347D)
Km [10]: 3.5 (0.2) μM
kcat [10]: 3.3 s⁻¹

SULT2B1b S347D spin-labeled at residue 171 (Homo sapiens; C225S/C278S/C81S/S347D/T171C)
Km [11]: 4.1 (0.2) μM
kcat [11]: 3 s⁻¹

SULT2B1b S347D spin-labeled at residue 21 (Homo sapiens; C225S/C278S/C81S/S21C/S347D)
Km [12]: 4.2 (0.3) μM
kcat [12]: 3.6 s⁻¹

CC(C)CCC[C@@H](C)[C@H]1CC[C@H]2C3=CC=C4C[C@@H](O)CC[C@]4(C)[C@H]3CC[C@]12C [7-DH, 7-dehydrocholesterol]
α (fraction turnover at saturation), 7-DH ([8]; PAPS 30 μM, 1-HP 100 μM): 0.11 ± 0.02
Ki [8]: 110 nM
Ki ([8]; PAPS 30 μM, 1-HP 100 μM, noncompetitive partial-inhibition model): 110 ± 7 nM
SULT2B1b substrate [9]: neither of which is a SULT2B1b substrate
